The subject of test [1] is pERK. The experiment in a line: pERK phosphoflow in live primary CLL cells after 24 h treatment. Type of test: cell-based, human. The settings on record: for IC50: Homo sapiens, CLL cell, read-out: IC50 for decrease in pERK (dMFI).
A further test deals with Mcl-1. Put plainly: Mcl-1 by flow cytometry in live primary CLL cells after 24 h treatment. The settings on record: for IC50: Homo sapiens, CLL cell, read-out: IC50 for lowering Mcl-1 (Mcl-1 dMFI). Type of test: cell-based, human. Summed up:
(§1)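 Primary CLL cells were thawed and resuspended at 8 × 10^6 cells/mL in high-glucose complete medium (2.5 g/L total glucose). They were plated at 2 × 10^6 per well on confluent OP9 stroma, rested overnight, then treated 24 h with test compound at 0.1% DMSO final. Staining: Fc block, viability dye, CD19/CD5, Foxp3-buffer fix/perm, then intracellular Bcl-2 BV421 or Mcl-1 AF647. Live CD5+CD19+ gate; dMFI = MFI minus FMO; n = 6 donors, 2 experiments pooled.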
Background: In flow cytometry, cells or beads pass a laser one at a time.

The test system of another test is Bcl-2. Put plainly: Bcl-2 by flow cytometry in live primary CLL cells after 24 h treatment. The settings on record: for IC50: Homo sapiens, CLL cell, read-out: IC50 for lowering Bcl-2 (Bcl-2 dMFI). The format is cell-based, human. Summed up:
as §1

The next test concerns pNF-κB p65. The experiment in a line: pNF-κB p65 phosphoflow in live primary CLL cells after 24 h treatment. The settings on record: for IC50: Homo sapiens, CLL cell, read-out: IC50 for decrease in pNF-κB p65 (dMFI). The format is cell-based, human.
Another test relates to pS6. The experiment in a line: pS6 phosphoflow in live primary CLL cells after 24 h treatment. Particulars: for IC50: Homo sapiens, CLL cell, read-out: IC50 for decrease in pS6 (dMFI). The format is cell-based, human.
A further test has as its system primary CLL cells. The experiment in a line: Cell death. Type of test: cell-based, human. Particulars: for IC50: Homo sapiens, CLL cell, read-out: IC50 for cell death; for primary CLL cells died: cleaved caspase-3.
Test [2] has as its system TRAF1. The experiment in a line: TRAF1 by flow cytometry in live primary CLL cells on OP9 after 24 h treatment. Particulars: for effect on TRAF1 expression: primary CLL cells, 24 h. Type of test: cell-based, human.
The subject of test [3] is TRAF1 in the CD40 signaling complex. Type of test: cell-based, human. The settings on record: BV6 5 μM. Summed up:
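shCTL or shPKN1 RAJI cells (6 × 10^6) received cycloheximide 3 μg/ml for the indicated times, ± BV6 5 μM, and were lysed in 1% NP-40 with protease/phosphatase inhibitors. For IP1, Protein G magnetic beads were loaded with 0.5 μg anti-CD40 (10 min, RT), then incubated with lysate overnight at 4°C. Unbound material was re-precipitated with 0.5 μg anti-TRAF1 (IP2). Both IPs and lysates were western blotted for TRAF1.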

The test system of test [4] is pERK. Put plainly: pERK by flow cytometry in RAJI cells after 24 h inhibitor treatment. Type of test: cell-based, human.
For a further test, the target named is PRK1(h) (Homo sapiens, UniProt Q16512). Put plainly: Dose titration of selected inhibitors against PKN1 kinase activity in vitro. The format is biochemical.
PRK1(h), sequence (Q16512 whole entry): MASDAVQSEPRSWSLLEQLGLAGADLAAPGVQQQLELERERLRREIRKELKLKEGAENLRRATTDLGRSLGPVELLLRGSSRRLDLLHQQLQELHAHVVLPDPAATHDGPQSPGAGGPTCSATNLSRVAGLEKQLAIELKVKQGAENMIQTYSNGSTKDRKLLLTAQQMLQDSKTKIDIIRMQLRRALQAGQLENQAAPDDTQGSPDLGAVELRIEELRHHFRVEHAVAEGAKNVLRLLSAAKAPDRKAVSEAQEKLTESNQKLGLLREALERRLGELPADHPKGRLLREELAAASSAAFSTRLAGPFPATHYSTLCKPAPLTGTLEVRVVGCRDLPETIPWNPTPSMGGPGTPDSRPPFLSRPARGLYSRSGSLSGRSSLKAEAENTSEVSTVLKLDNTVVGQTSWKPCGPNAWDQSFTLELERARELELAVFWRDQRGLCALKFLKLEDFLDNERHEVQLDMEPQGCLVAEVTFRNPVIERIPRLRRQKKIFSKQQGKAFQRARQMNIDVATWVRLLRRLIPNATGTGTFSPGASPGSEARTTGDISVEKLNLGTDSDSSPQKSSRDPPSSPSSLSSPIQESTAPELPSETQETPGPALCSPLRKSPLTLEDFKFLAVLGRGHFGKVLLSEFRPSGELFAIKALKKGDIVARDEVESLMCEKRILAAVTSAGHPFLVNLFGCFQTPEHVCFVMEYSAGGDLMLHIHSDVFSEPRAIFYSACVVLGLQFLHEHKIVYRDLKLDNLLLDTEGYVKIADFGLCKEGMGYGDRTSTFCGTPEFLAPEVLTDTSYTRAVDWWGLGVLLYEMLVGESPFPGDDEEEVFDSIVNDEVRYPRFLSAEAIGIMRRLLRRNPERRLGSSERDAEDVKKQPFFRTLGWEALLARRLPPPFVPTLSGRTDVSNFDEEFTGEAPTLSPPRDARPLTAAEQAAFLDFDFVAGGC
Test [5] concerns TRAF1. The format is cell-based, human. The settings on record: 24 h; for IC50: Homo sapiens, Raji, read-out: IC50 for reducing TRAF1; for effect on TRAF1 levels: RAJI cells, 0.1 nM-10 μM. In outline: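 shCTL RAJI cells were seeded at 2 × 10^5 per well in RPMI 1640 with 10% FCS, 2-ME, glutamine, pen/strep and non-essential amino acids. Test compound was added at 0.1 nM–10 μM (0.1% DMSO final) for 24 h. Staining: Fc block, viability dye, Foxp3-buffer fixation/permeabilisation, rat anti-TRAF1 (clone 1F3) with goat anti-rat PE secondary. TRAF1 dMFI = MFI minus FMO background.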

This is an account of results in paper PMC8475556 (Oncoimmunology, 2021).

Like-named read-outs stand apart in the source and are kept apart here. *1 amine or outer side, *2 acyl side, *3 side chain or, on linkers, in order; H or OH if unused. Where a SMILES comes first, the peptide text is derived from it. Bridges are numbered along the chain shown (N, C = ends). Roman numbers before positions name the chains, in order. [ ]: non-standard residue; d: D form. Hexamethylenediamine = C(CCCN[*:2])CCN[*:1]; Dip = N[C@H](C(=O)O)C(c1ccccc1)c1ccccc1; Chg = N[C@H](C(=O)O)C1CCCCC1; NMeA = CN[C@@H](C)C(=O)O

For the molecule `Clc1ccc(C2(c3ccc(-c4cn[nH]c4)cc3)CCNCC2)cc1` [AT7867], in the test with pERK [1] (primary CLL cells), the “effect on pERK” value was “slightly reduced”. Further, the “effect on Mcl-1 expression” value in the test on Mcl-1 (primary CLL cells) is recorded as “did not affect”. Besides, in the test with Bcl-2 (primary CLL cells), the “effect on Bcl-2 expression” value is “did not affect”. For the same molecule, the “effect on levels of pNF-κB” value in the test with pNF-κB p65 (primary CLL cells) is recorded as “did not affect”. In addition, the “effect on pS6” value in the test with pS6 (primary CLL cells) is reported as “slightly reduced”. Moreover, the “effect on cell death” value with primary CLL cells (primary CLL cells, 24 h) is “no effect”. For the same molecule, the “effect on TRAF1 expression” value in the test with TRAF1 [2] was “no effect”.
Consider `CN[C@@H](C)C(=O)N[C@H](C(=O)N1CCC[C@H]1C(=O)N[C@H](C(=O)NCCCCCCNC(=O)[C@@H](NC(=O)[C@@H]1CCCN1C(=O)[C@@H](NC(=O)[C@H](C)NC)C1CCCCC1)C(c1ccccc1)c1ccccc1)C(c1ccccc1)c1ccccc1)C1CCCCC1` [BV6] (I: H-[NMeA][Chg]P[Dip] / II: H-[NMeA][Chg]P[Dip]; linker I:C-II:C via Hexamethylenediamine), for which, in test [3] (RAJI cells, cycloheximide), the “cytosolic pool of TRAF1 (IP2)” value was “not sensitive”. In addition, the “CD40 associated TRAF1 protein” value in test [3] (shCTL RAJI cells (presence of PKN1), cycloheximide 6 h) is “rescued”; in test [3] (shPKN1 RAJI cells (absence of PKN1), cycloheximide), “partially rescued”.
As a reminder, the IC50 is the concentration at which inhibition is half-maximal. As for `CC(=O)c1cnc2ccc(-c3cc(Cl)c(O)c(Cl)c3)nc2c1N[C@H]1CC[C@H](CN(C)C)CC1` [OTSSP167], the 50% inhibitory concentration (IC50) amounted to 1.04 µM in the test with pERK [1]; 0.0257 µM in the test with Mcl-1; 0.0498 µM in the test on Bcl-2; 0.32 µM in the test with pNF-κB p65; 0.31 µM in the test on pS6; 0.011 µM against PRK1(h). In addition, the half-inhibitory concentration (IC50) in the test with TRAF1 [5] was 0.018 µM; in the test on primary CLL cells (24 h) it was 0.0459 µM. In addition, the pERK levels entry in the test with pERK [4] is “decreased only at the highest levels”. Further, the “reduction of IC50 for cell death compared to treatment alone” value in the test with primary CLL cells (OTSSP167 with 1 nM venetoclax versus OTSSP167 alone) stood at 1.9 fold. Moreover, the cells survived treatment with primary CLL cells (primary CLL cells, suboptimal concentration 50 nM) is listed as 20–50%. For the same molecule, the “primary CLL cells died” value in the test with primary CLL cells (suboptimal 10 nM alone, 24 h) was under 15%.
Turning to `CCCCNc1ncc2c(-c3ccc(CN4CCN(C)CC4)cc3)cn([C@H]3CC[C@H](O)CC3)c2n1` [UNC-2025], the “effect on TRAF1 levels” value in the test with TRAF1 [5] is “increased rather than decreased”.
As for `CC(C)c1cc(CNc2nc(Nc3cc(C4CC4)[nH]n3)cc(N3CCN(C)CC3)n2)on1` [XL-228], the half-maximal inhibitory concentration (IC50) in the test with pERK [1] was found to be 2.23 µM; in the test with Mcl-1, 2.54 µM; with Bcl-2, 3.52 µM; with pNF-κB p65, 2.47 µM; in the test with pS6, 1.44 µM; in the test on TRAF1 [5], 2.3 µM. Also, the cells survived treatment in the test on primary CLL cells (primary CLL cells, suboptimal concentration 4 μM) was 20–50%.
As for `CC1(COc2ccc3c(c2)ncn3-c2ccc3cccc(N4CCC(N)CC4)c3n2)COC1` [crenolanib, Crenolanib], in the test with TRAF1 [5], the “effect on TRAF1 levels” value is “increased rather than decreased”.
Take `CC(C)NC[C@@H](C(=O)N1CCN(c2ncnc3c2[C@H](C)C[C@H]3O)CC1)c1ccc(Cl)cc1` [ipatasertib, Ipatasertib]: the IC50 in the test on TRAF1 [5] is over 10 µM.
As to `C[C@@H]1CCN(C(=O)CC#N)C[C@@H]1N(C)c1ncnc2[nH]ccc12` [tofacitinib], in the test with TRAF1 [5], the “effect on TRAF1 levels” value is given as “minimal effects”.
In the case of `Cn1ncc(Cl)c1-c1cc(C(=O)N[C@H](CN)Cc2ccc(F)c(F)c2)oc1Cl` [uprosertib, Uprosertib], the concentration for half-maximal inhibition (IC50) in the test on TRAF1 [5] worked out at 4.9 µM.
Consider `CC1(C)CCC(CN2CCN(c3ccc(C(=O)NS(=O)(=O)c4ccc(NCC5CCOCC5)c([N+](=O)[O-])c4)c(Oc4cnc5[nH]ccc5c4)c3)CC2)=C(c2ccc(Cl)cc2)C1` [venetoclax], for which the IC50 in the test with primary CLL cells (24 h) worked out at 0.00991 µM. Besides, the “primary CLL cells died” value in the test with primary CLL cells (suboptimal 1 nM alone, 24 h) is given as under 15%. The “decrease of IC50 for cell death compared to treatment alone” value in the test with primary CLL cells (venetoclax with 10 nM OTSSP167 versus venetoclax alone) was 5.8 fold. Besides, the “patients whose CLL cells were enriched for TRAF1hi cells after treatment” value in the test on TRAF1 [2] (dose that resulted in approximately 50% death) is reported as 4 of 6. Besides, the “effect on TRAF1 expression” value in the test with TRAF1 [2] is “lack of effect”.
